≈ marks a conversion by molar mass, not a printed value.
Legend:
Format in all cases: functional
Nakaseomyces glabratus = assay: Antimicrobial activity against Candida glabrata 537 after 24 hrs by serial dilution method; settings: Nakaseomyces glabratus, 537, 24 h
Summary of the method: (§1)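 Broth serial dilution MIC in 96-well plates following NCCLS/CLSI methods. Compounds were dissolved in DMSO and serially diluted in growth medium, with incubation at 35 °C. […] C. parapsilosis 22019 served as the quality-control strain in each assay.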

Candida parapsilosis = assay: Antimicrobial activity against Candida parapsilosis 22019 after 24 hrs by serial dilution method; settings: Lodderomyces parapsilosis, 22019, 24 h; summary of the method: as §1
Cryptococcus neoformans = assay: Antimicrobial activity against Cryptococcus neoformans 32609 after 72 hrs by serial dilution method; settings: Cryptococcus neoformans, 32609, 72 h; summary of the method: as §1
Aspergillus fumigatus = assay: Antimicrobial activity against Aspergillus fumigatus 7544 after 48 hrs by serial dilution method; settings: Aspergillus fumigatus, 7544, 48 h; summary of the method: as §1
Candida albicans [1] = assay: Antimicrobial activity against Candida albicans SC5314 after 24 hrs by serial dilution method; settings: SC5314, 24 h; summary of the method: as §1
Candida albicans [2] = assay: Antimicrobial activity against Candida albicans Y0109 after 24 hrs by serial dilution method; settings: Y0109, 24 h; summary of the method: as §1

SMILES | MIC (Nakaseomyces glabratus) [µg/mL] | MIC (Candida parapsilosis) [µg/mL] | MIC (Cryptococcus neoformans) [µg/mL] | MIC (Aspergillus fumigatus) [µg/mL] | MIC (Candida albicans [1]) [µg/mL] | MIC (Candida albicans [2]) [µg/mL]
C[C@@H](N1CCc2nc(-c3ccsc3)sc2C1)[C@](O)(Cn1cncn1)c1ccc(F)cc1F | 0.25 (≈ 0.528 µM) | 0.25 (≈ 0.528 µM) | 0.25 (≈ 0.528 µM) | 8 (≈ 16.9 µM) | 0.25 (≈ 0.528 µM) | 0.25 (≈ 0.528 µM)
C[C@@H](N1CCn2nc(-c3ccco3)nc2C1)[C@](O)(Cn1cncn1)c1ccc(F)cc1F | 0.25 (≈ 0.566 µM) | 0.25 (≈ 0.566 µM) | 0.25 (≈ 0.566 µM) | 16 (≈ 36.2 µM) | 0.125 (≈ 0.283 µM) | 0.125 (≈ 0.283 µM)
C[C@@H](N1CCn2nc(-c3ccsc3)nc2C1)[C@](O)(Cn1cncn1)c1ccc(F)cc1F | 0.125 (≈ 0.273 µM) | 0.125 (≈ 0.273 µM) | 0.125 (≈ 0.273 µM) | 16 (≈ 35 µM) | 0.125 (≈ 0.273 µM) | 0.125 (≈ 0.273 µM)
C[C@@H](N1CCn2nc(Br)nc2C1)[C@](O)(Cn1cncn1)c1ccc(F)cc1F | 0.5 (≈ 1.1 µM) | 0.25 (≈ 0.55 µM) | 0.25 (≈ 0.55 µM) | 16 (≈ 35.2 µM) | 0.125 (≈ 0.275 µM) | 0.125 (≈ 0.275 µM)
C[C@@H](N1CCn2nc(-c3ccncc3)nc2C1)[C@](O)(Cn1cncn1)c1ccc(F)cc1F | 0.125 (≈ 0.276 µM) | 0.0312 (≈ 0.0691 µM) | 0.125 (≈ 0.276 µM) | 16 (≈ 35.4 µM) | 0.0625 (≈ 0.138 µM) | 0.0625 (≈ 0.138 µM)
C[C@@H](N1CCn2nc(-c3cncnc3)nc2C1)[C@](O)(Cn1cncn1)c1ccc(F)cc1F | 0.0625 (≈ 0.138 µM) | 0.0625 (≈ 0.138 µM) | 0.0625 (≈ 0.138 µM) | 32 (≈ 70.6 µM) | 0.0312 (≈ 0.0689 µM) | 0.125 (≈ 0.276 µM)
C[C@@H](N1CCn2nc(-c3ccc(F)nc3)nc2C1)[C@](O)(Cn1cncn1)c1ccc(F)cc1F | 0.0312 (≈ 0.0664 µM) | 0.0625 (≈ 0.133 µM) | 0.0312 (≈ 0.0664 µM) | 2 (≈ 4.25 µM) | 0.0156 (≈ 0.0332 µM) | 0.0625 (≈ 0.133 µM)
C[C@@H](N1CCn2nc(-c3cncc(F)c3)nc2C1)[C@](O)(Cn1cncn1)c1ccc(F)cc1F | 1 (≈ 2.13 µM) | 0.125 (≈ 0.266 µM) | 0.125 (≈ 0.266 µM) | 32 (≈ 68 µM) | 0.125 (≈ 0.266 µM) | 0.125 (≈ 0.266 µM)
C[C@@H](N1CCn2nc(-c3cncc(C#N)c3)nc2C1)[C@](O)(Cn1cncn1)c1ccc(F)cc1F | 1 (≈ 2.09 µM) | 0.25 (≈ 0.524 µM) | 0.125 (≈ 0.262 µM) | 64 (≈ 134 µM) | 0.125 (≈ 0.262 µM) | 0.125 (≈ 0.262 µM)
COc1ccc(-c2nc3n(n2)CCN([C@H](C)[C@](O)(Cn2cncn2)c2ccc(F)cc2F)C3)cn1 | 0.5 (≈ 1.04 µM) | 0.125 (≈ 0.259 µM) | 0.25 (≈ 0.518 µM) | 32 (≈ 66.3 µM) | 0.0625 (≈ 0.13 µM) | 0.125 (≈ 0.259 µM)
Cc1ncc(-c2nc3n(n2)CCN([C@H](C)[C@](O)(Cn2cncn2)c2ccc(F)cc2F)C3)cn1 | 0.25 (≈ 0.535 µM) | 0.125 (≈ 0.267 µM) | 0.125 (≈ 0.267 µM) | 32 (≈ 68.5 µM) | 0.0625 (≈ 0.134 µM) | 0.125 (≈ 0.267 µM)
COc1ncc(-c2nc3n(n2)CCN([C@H](C)[C@](O)(Cn2cncn2)c2ccc(F)cc2F)C3)cn1 | 0.25 (≈ 0.517 µM) | 0.25 (≈ 0.517 µM) | 0.5 (≈ 1.03 µM) | 32 (≈ 66.2 µM) | 0.0625 (≈ 0.129 µM) | 0.125 (≈ 0.259 µM)
C[C@@H](N1CCc2nc(Br)sc2C1)[C@](O)(Cn1cncn1)c1ccc(F)cc1F | 1 (≈ 2.13 µM) | 1 (≈ 2.13 µM) | 0.5 (≈ 1.06 µM) | 32 (≈ 68 µM) | 1 (≈ 2.13 µM) | 1 (≈ 2.13 µM)
C[C@@H](N1CCc2nc(-c3ccc(Cl)cc3)sc2C1)[C@](O)(Cn1cncn1)c1ccc(F)cc1F | 1 (≈ 1.99 µM) | 2 (≈ 3.98 µM) | 1 (≈ 1.99 µM) | 32 (≈ 63.7 µM) | 0.5 (≈ 0.996 µM) | 1 (≈ 1.99 µM)
C[C@@H](N1CCc2nc(-c3ccc(C(F)(F)F)cc3)sc2C1)[C@](O)(Cn1cncn1)c1ccc(F)cc1F | 1 (≈ 1.87 µM) | 2 (≈ 3.73 µM) | 2 (≈ 3.73 µM) | 32 (≈ 59.8 µM) | 1 (≈ 1.87 µM) | 2 (≈ 3.73 µM)
COc1ccc(-c2nc3c(s2)CN([C@H](C)[C@](O)(Cn2cncn2)c2ccc(F)cc2F)CC3)cc1 | 1 (≈ 2.01 µM) | 0.5 (≈ 1 µM) | 1 (≈ 2.01 µM) | 16 (≈ 32.2 µM) | 1 (≈ 2.01 µM) | 1 (≈ 2.01 µM)
Cc1ccc(-c2nc3c(s2)CN([C@H](C)[C@](O)(Cn2cncn2)c2ccc(F)cc2F)CC3)cc1 | 1 (≈ 2.08 µM) | 0.5 (≈ 1.04 µM) | 0.5 (≈ 1.04 µM) | 16 (≈ 33.2 µM) | 0.5 (≈ 1.04 µM) | 1 (≈ 2.08 µM)
C[C@@H](N1CCc2nc(-c3ccc(F)cc3)sc2C1)[C@](O)(Cn1cncn1)c1ccc(F)cc1F | 4 (≈ 8.24 µM) | 2 (≈ 4.12 µM) | 1 (≈ 2.06 µM) | 16 (≈ 33 µM) | 1 (≈ 2.06 µM) | 1 (≈ 2.06 µM)
C[C@@H](N1CCc2nc(-c3ccc(Br)cc3)sc2C1)[C@](O)(Cn1cncn1)c1ccc(F)cc1F | 2 (≈ 3.66 µM) | 4 (≈ 7.32 µM) | 1 (≈ 1.83 µM) | 16 (≈ 29.3 µM) | 1 (≈ 1.83 µM) | 1 (≈ 1.83 µM)
CC(C)c1ccc(-c2nc3c(s2)CN([C@H](C)[C@](O)(Cn2cncn2)c2ccc(F)cc2F)CC3)cc1 | 1 (≈ 1.96 µM) | 0.5 (≈ 0.981 µM) | 1 (≈ 1.96 µM) | 16 (≈ 31.4 µM) | 0.5 (≈ 0.981 µM) | 1 (≈ 1.96 µM)

From ChEMBL document CHEMBL3259614, “Design, synthesis, and structure-activity relationship studies of novel fused heterocycles-linked triazoles with good activity and water solubility” (J Med Chem, 2014)
